Data: ChEMBL document CHEMBL4145444, “Investigating the structure-activity relationships of N'-[(5-nitrofuran-2-yl) methylene] substituted hydrazides against Trypanosoma cruzi to design novel active compounds” (Eur J Med Chem, 2018)

Tests used:
Trypanosoma cruzi [1] = assay: Antitrypanosomal activity against Trypanosoma cruzi Colombiana Tc1 epimastigotes measured after 72 hrs; assay type: functional, organism-based; conditions: for IC50: Trypanosoma cruzi, Colombiana, 72 h
Outline: (§1)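 Exponentially growing epimastigotes (1.0*10^7 parasites/mL) cultured in LIT-FCS medium with compound from 0.4 to 300.0 µM, added from DMSO stock (DMSO ≤1.0%), 72 h at 28 °C. Viable parasites read by absorbance at 562 nm. PGI computed against untreated culture after subtracting compound/medium blanks. IC50 from sigmoid dose-response fit using at least six concentrations. Triplicates, at least two independent experiments.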

[2] = Cytotoxicity against human U2OS cells assessed as reduction in cell viability; assay type: cell-based
Trypanosoma cruzi [3] = assay: Antitrypanosomal activity against Trypanosoma cruzi Y Tc2 amastigotes infected in human U2OS cells after 72 hrs by Draq5 staining based HCS analysis; assay type: functional, organism-based
Outline: (§2)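 U2OS cells (700/well, high-glucose DME, 10% FBS) seeded and incubated 24 h. Then infected with 2,800 Y-strain trypomastigotes harvested from LLC-MK2 cells. On day 3, 14-point 2-fold dilutions added, top 200 μM, 1% DMSO, 72 h. Fixed in 4% PFA, Draq5 stained, imaged at 20x. Infection ratio normalized to DMSO-mock infected and uninfected controls. IC50 by sigmoidal variable-slope fit. Doublets, duplicate experiments.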

[4] = Selectivity index, ratio of CC50 for cytotoxicity against human U2OS cells to IC50 for Trypanosoma cruzi Y Tc2 amastigotes infected in human U2OS cells; assay type: toxicity, cell-based; conditions: read-out: Ratio CC50/IC50
Outline: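 Ratio of U2OS CC50 to Y-strain amastigote IC50, both from the same 72 h Draq5-stained HCS assay in infected U2OS cells (2-fold series up to 200 μM, 1% DMSO).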

Trypanosoma cruzi [5] = assay: Antitrypanosomal activity against Trypanosoma cruzi Y Tc2 amastigotes infected in human U2OS cells up to 200 uM after 72 hrs by Draq5 staining based HCS analysis relative to control; assay type: functional; outline: as §2
Trypanosoma cruzi [6] = assay: Antitrypanosomal activity Trypanosoma cruzi Y Tc2 epimastigotes measured after 72 hrs; assay type: functional, organism-based; conditions: for IC50: Trypanosoma cruzi, Y, 72 h; outline: as §1
Trypanosoma cruzi [7] = assay: Antitrypanosomal activity Trypanosoma cruzi Bug 2149 cl10 Tc5 epimastigotes measured after 72 hrs; assay type: functional, organism-based; conditions: for IC50: Trypanosoma cruzi, Bug 2149 cl10, CL1-0, 72 h
Outline: as §1, with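 “°C.” for “°C. Viable parasites read by absorbance at 562 nm.”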

Trypanosoma cruzi [8] = assay: Antitrypanosomal activity against Trypanosoma cruzi Silvio X10 cl1 Tc1 epimastigotes measured after 72 hrs; assay type: functional, organism-based; conditions: for IC50: Trypanosoma cruzi, Silvio X10 cl1, 72 h
Outline: as §1, with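 “°C.” for “°C. Viable parasites read by absorbance at 562 nm.”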

Row | IC50 (Trypanosoma cruzi [3]) [µM] | log1/IC50 (Trypanosoma cruzi [6]) | IC50 (Trypanosoma cruzi [6]) [µM] | Structure (SMILES) | log1/IC50 (Trypanosoma cruzi [1]) | IC50 (Trypanosoma cruzi [1]) [µM] | CC50 [2] [µM] | selectivity ratio [4] | Emax (Trypanosoma cruzi [5]) [%] | log1/IC50 (Trypanosoma cruzi [7]) | log1/IC50 (Trypanosoma cruzi [8]) | IC50 (Trypanosoma cruzi [7]) [µM] | IC50 (Trypanosoma cruzi [8]) [µM]
1 | 2.9 |  |  | O=C(N/N=C/c1ccc([N+](=O)[O-])o1)C1CCCCC1 | 4.99 | 10.2 | 25.4 | 8.77 | 119 |  |  |  | 
2 | 4.26 | 3.52 |  | O=C(N/N=C/c1ccc([N+](=O)[O-])o1)c1ccc(O)cc1 [NIFUROXAZIDE] | 3.73 | 188 | 45.7 | 10.7 | 91.9 | 3.52 | 3.52 |  | 
3 |  | 5.04 | 9.11 | CCc1ccc(C(=O)N/N=C/c2ccc([N+](=O)[O-])o2)cc1 | 5.18 | 6.55 |  |  |  | 5.02 | 4.91 | 9.53 | 12.3
4 |  | 4.76 | 17.3 | Cc1nnsc1C(=O)N/N=C/c1ccc([N+](=O)[O-])o1 | 4.85 | 14.2 |  |  |  | 4.73 | 4.47 | 18.7 | 34.1
5 |  | 4.6 | 24.9 | O=C(N/N=C/c1ccc([N+](=O)[O-])o1)c1ccco1 | 4.88 | 13.1 |  |  |  | 5 | 4.75 | 9.99 | 17.9
6 | 1.06 | 5.26 | 5.51 | O=C(N/N=C/c1ccc([N+](=O)[O-])o1)c1cccs1 | 4.82 | 15.1 | 57.2 | 53.9 | 94.5 | 5.16 | 4.89 | 6.87 | 12.8
7 |  | 4.98 | 10.6 | O=C(N/N=C/c1ccc([N+](=O)[O-])o1)c1cccc(C(F)(F)F)c1 | 5 | 9.98 |  |  |  | 4.84 | 4.59 | 14.6 | 25.5
8 | 1.87 | 5.15 | 7.15 | O=C(N/N=C/c1ccc([N+](=O)[O-])o1)c1ccc2ccccc2c1 | 5.12 | 7.58 | 64.2 | 34.3 | 97 | 5 | 5.02 | 9.9 | 9.59
9 | 2.61 |  |  | CCCCCC(=O)N/N=C/c1ccc([N+](=O)[O-])o1 | 5.12 | 7.58 | 19.3 | 7.39 | 115 |  |  |  | 
10 |  | 4.09 | 80.2 | N#CCC(=O)N/N=C/c1ccc([N+](=O)[O-])o1 | 4.22 | 60.6 |  |  |  | 4.56 | 4.39 | 27.4 | 40.5

Second part, the compound before the results:

Row | Structure (SMILES) | IC50 (Trypanosoma cruzi [3]) [µM] | log1/IC50 (Trypanosoma cruzi [6]) | IC50 (Trypanosoma cruzi [6]) [µM] | log1/IC50 (Trypanosoma cruzi [1]) | IC50 (Trypanosoma cruzi [1]) [µM] | CC50 [2] [µM] | selectivity ratio [4] | Emax (Trypanosoma cruzi [5]) [%] | log1/IC50 (Trypanosoma cruzi [7]) | log1/IC50 (Trypanosoma cruzi [8]) | IC50 (Trypanosoma cruzi [7]) [µM] | IC50 (Trypanosoma cruzi [8]) [µM]
11 | O=C(Cc1ccccc1)N/N=C/c1ccc([N+](=O)[O-])o1 |  |  |  | 5 | 10.1 |  |  |  |  |  |  | 
12 | O=C(N/N=C/c1ccc([N+](=O)[O-])o1)c1ccc(-c2ccccc2)cc1 | 0.71 | 5.93 |  | 5.51 | 3.06 | 109 | 154 | 97.8 | 5.74 | 5.71 |  | 
13 | CN(C)c1ccc(C(=O)N/N=C/c2ccc([N+](=O)[O-])o2)cc1 |  |  |  | 4.07 | 85.5 |  |  |  |  |  |  | 
14 | COc1ccc(C(=O)N/N=C/c2ccc([N+](=O)[O-])o2)cc1 |  |  |  | 5.09 | 8.08 |  |  |  |  |  |  | 
15 | O=C(N/N=C/c1ccc([N+](=O)[O-])o1)c1ccc(Cl)cc1 |  |  |  | 5.06 | 8.64 |  |  |  |  |  |  | 
16 | CCCc1ccc(C(=O)N/N=C/c2ccc([N+](=O)[O-])o2)cc1 |  |  |  | 5.14 | 7.25 |  |  |  |  |  |  | 
17 | O=C(N/N=C/c1ccc([N+](=O)[O-])o1)C1CCCC1 |  |  |  | 5.01 | 9.67 |  |  |  |  |  |  | 
18 | Cc1ccc(C(=O)N/N=C/c2ccc([N+](=O)[O-])o2)cc1 |  |  |  | 4.92 | 11.9 |  |  |  |  |  |  | 
